Assay [1] deals with T1, Histone-lysine N-methyltransferase EHMT2 (Homo sapiens, UniProt Q96KQ7).
T1 sequence (Q96KQ7 whole entry): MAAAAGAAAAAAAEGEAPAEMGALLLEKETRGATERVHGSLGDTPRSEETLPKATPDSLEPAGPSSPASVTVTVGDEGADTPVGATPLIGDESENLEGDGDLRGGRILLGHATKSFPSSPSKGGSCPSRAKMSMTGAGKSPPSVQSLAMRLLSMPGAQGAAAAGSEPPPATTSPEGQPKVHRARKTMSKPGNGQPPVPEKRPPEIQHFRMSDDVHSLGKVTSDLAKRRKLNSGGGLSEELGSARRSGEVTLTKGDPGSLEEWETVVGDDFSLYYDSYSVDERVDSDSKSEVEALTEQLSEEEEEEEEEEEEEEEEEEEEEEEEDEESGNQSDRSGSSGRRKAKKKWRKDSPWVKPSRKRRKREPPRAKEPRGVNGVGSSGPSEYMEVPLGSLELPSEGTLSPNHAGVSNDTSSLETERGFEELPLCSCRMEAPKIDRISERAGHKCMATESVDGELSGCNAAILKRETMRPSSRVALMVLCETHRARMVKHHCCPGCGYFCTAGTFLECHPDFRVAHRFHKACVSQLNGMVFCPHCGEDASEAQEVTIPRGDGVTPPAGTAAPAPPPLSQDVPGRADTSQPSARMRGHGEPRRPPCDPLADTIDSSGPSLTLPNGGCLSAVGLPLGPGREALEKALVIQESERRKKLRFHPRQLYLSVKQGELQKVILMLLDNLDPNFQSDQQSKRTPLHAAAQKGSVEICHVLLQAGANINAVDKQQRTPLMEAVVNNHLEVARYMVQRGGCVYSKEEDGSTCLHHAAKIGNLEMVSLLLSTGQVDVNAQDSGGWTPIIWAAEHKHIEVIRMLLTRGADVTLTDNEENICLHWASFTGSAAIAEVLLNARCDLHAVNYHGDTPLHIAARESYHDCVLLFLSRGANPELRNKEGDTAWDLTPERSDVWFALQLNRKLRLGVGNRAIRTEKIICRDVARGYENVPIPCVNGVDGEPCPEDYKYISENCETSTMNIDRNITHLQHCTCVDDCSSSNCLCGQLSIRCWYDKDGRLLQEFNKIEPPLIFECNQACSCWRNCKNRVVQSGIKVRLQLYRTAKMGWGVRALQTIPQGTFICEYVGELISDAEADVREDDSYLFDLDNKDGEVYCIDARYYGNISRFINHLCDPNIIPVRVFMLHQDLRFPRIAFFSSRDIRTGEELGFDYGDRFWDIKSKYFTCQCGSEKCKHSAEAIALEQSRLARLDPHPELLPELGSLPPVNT
As to the kind of experiment: Inhibition of G9a (unknown origin) using biotinylated-histone H3 (1 to 21 residues)/S-adenosyl-methionine as substrate/methyl donor after 3 hrs by AlphaScreen assay. Summed up: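 AlphaScreen G9a assay. Compounds were first screened at 10 µM. IC50 came from concentration-response curves of ten escalating concentrations (0.1 nM–10 µM), using two independent experiments, reported as mean ± SD.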
In general terms: In Alpha technology, singlet oxygen from a donor bead excites a nearby acceptor bead.

Assay [2] is described as follows: Antiproliferative activity against human HCT116 cells assessed as inhibition of cell viability after 72 hrs by MTT assay. It is filed as functional, cell-based. The following applies: HCT-116, 72 h. For orientation: Formazan colour is commonly taken as a measure of viable cells.
The nature of assay [3]: Antiproliferative activity against human MCF7 cells assessed as inhibition of cell viability after 72 hrs by MTT assay. In kind it is functional, cell-based. The settings on record: MCF7, 72 h.
The nature of assay [4]: Antiproliferative activity against human HepG2 cells assessed as inhibition of cell viability after 72 hrs by MTT assay. In kind it is functional, cell-based. The following applies: HepG2, 72 h.
Assay [5] addresses T1, Histone-lysine N-methyltransferase EHMT2. As to the kind of experiment: Inhibition of G9a (unknown origin).

SMILES strings stand for the structures.

For orientation: IC50 means the concentration at which inhibition is half-maximal. Turning to `CN(C)CCNc1cc(N2CCN(c3ncccn3)CC2)c2noc3c2c1C(=O)c1ccccc1-3`, the IC50 in assay [1] amounted to 3.84 µM; in assay [2] it was 4.39 µM; in assay [3] it was 4.31 µM; in assay [4], 9.14 µM.

Take `COc1ccc(Nc2cc(N3CCN(C)CC3)c3noc4c3c2C(=O)c2ccccc2-4)cc1`: the half-maximal inhibitory concentration (IC50) in assay [1] is 39.2 µM; in assay [2], 140 µM; in assay [3] it was greater than 200 µM; in assay [4], greater than 200 µM.

As for `CN1CCN(c2cc(NCCN3CCCCC3)c3c4c(onc24)-c2ccccc2C3=O)CC1`, the 50% inhibitory concentration (IC50) in assay [1] is 1.87 µM; in assay [2] it was 4.56 µM; in assay [3] it was 8.37 µM; in assay [4], 8.34 µM.

On to `CCN1CCN(c2cc(Nc3ccc(C)cc3)c3c4c(onc24)-c2ccccc2C3=O)CC1`, for which the half-inhibitory concentration (IC50) in assay [2], in assay [3] and in assay [4] was greater than 200 µM throughout.

Take `CN1CCCN(c2cc(NCCN3CCCCC3)c3c4c(onc24)-c2ccccc2C3=O)CC1`: the IC50 in assay [1] amounted to 2.49 µM; in assay [2] it was 3.96 µM; in assay [3], 5.08 µM; in assay [4] it was 6.21 µM.

Take `O=C1c2ccccc2-c2onc3c(N4CCN(c5ncccn5)CC4)cc(NCCN4CCCC4)c1c23`: the IC50 worked out at 4.57 µM in assay [1], 3.36 µM in assay [2], 4.06 µM in assay [3] and 3.1 µM in assay [4].

For `CCN1CCN(c2cc(NCCN3CCCC3)c3c4c(onc24)-c2ccccc2C3=O)CC1`, the half-maximal inhibitory concentration (IC50) in assay [1] was found to be 3.48 µM; in assay [2], 4.34 µM; in assay [3], 20.8 µM; in assay [4] it was 8.32 µM.

For the compound `O=C1c2ccccc2-c2onc3c(N4CCN(c5ccccc5)CC4)cc(NCCN4CCCCC4)c1c23`, the IC50 was 2.68 µM in assay [1], 5.32 µM in assay [2], 1.22 µM in assay [3] and 10.4 µM in assay [4].

For the compound `CN(C)CCNc1cc(N2CCN(C)CC2)c2noc3c2c1C(=O)c1ccccc1-3`, the IC50 was determined as 4.84 µM in assay [1], 18.2 µM in assay [2], 10.8 µM in assay [3] and 28.6 µM in assay [4].

For the compound `COc1cc2c(NC3CCN(C(C)C)CC3)nc(C3CCCCC3)nc2cc1OCCCN1CCCC1`, the half-maximal inhibitory concentration (IC50) in assay [2] worked out at 3.35 µM; in assay [3] it was 6.99 µM; in assay [4], 3.7 µM.

On to `CN(C)c1cc(NCCCN2CCCC2)c2c3c(onc13)-c1ccccc1C2=O`, for which the concentration for half-maximal inhibition (IC50) in assay [1] stood at 2.98 µM; in assay [2], 11.3 µM; in assay [3] it was 8.61 µM; in assay [4], 16.9 µM.

With `CN1CCCN(c2cc(NCCN3CCCC3)c3c4c(onc24)-c2ccccc2C3=O)CC1`, the IC50 in assay [1] came out at 3.96 µM; in assay [2], 3.2 µM; in assay [3], 8.26 µM; in assay [4], 9.35 µM.

Consider `O=C1c2ccccc2-c2onc3c(N4CCN(c5ccccc5)CC4)cc(NCCN4CCCC4)c1c23`, for which the concentration for half-maximal inhibition (IC50) was determined as 3.22 µM in assay [1], 4.28 µM in assay [2], 3.77 µM in assay [3] and 10.8 µM in assay [4].

With `CN(C)c1cc(NCCN2CCCC2)c2c3c(onc13)-c1ccccc1C2=O`, the IC50 in assay [1] stood at 3.87 µM; in assay [2], 6.99 µM; in assay [3], 28 µM; in assay [4] it was 24.9 µM.

For `O=C1c2ccccc2-c2onc3c(N4CCCC4)cc(NCCN4CCCC4)c1c23`, the half-maximal inhibitory concentration (IC50) is 1.22 µM in assay [1], 7.46 µM in assay [2], 10.8 µM in assay [3] and 24.9 µM in assay [4].

As for `CN1CCN(c2cc(NCCN3CCCC3)c3c4c(onc24)-c2ccccc2C3=O)CC1`, the IC50 in assay [1] worked out at 6.89 µM; in assay [2] it was 6.23 µM; in assay [3] it was 13.9 µM; in assay [4] it was 27.8 µM.

Consider `CN(C)CCNc1cc(N2CCCCC2)c2noc3c2c1C(=O)c1ccccc1-3`, for which the IC50 in assay [1] was 3.75 µM; in assay [2] it was 25.4 µM; in assay [3], 10.3 µM; in assay [4] it was 15.6 µM.

For the compound `CN(C)CCNc1cc(N(C)C)c2noc3c2c1C(=O)c1ccccc1-3`, the IC50 was 3.47 µM in assay [1], 30.7 µM in assay [2], 16.6 µM in assay [3] and 12.3 µM in assay [4].

For `COc1ccc(Nc2cc(N3CCCC3)c3noc4c3c2C(=O)c2ccccc2-4)cc1`, the figures for the IC50 in assay [2], in assay [3] and in assay [4] were greater than 200 µM, greater than 200 µM and 66.7 µM, respectively.

With `CN(C)CCNc1cc(N2CCCC2)c2noc3c2c1C(=O)c1ccccc1-3`, the IC50 in assay [1] was determined as 5.97 µM; in assay [2], 52.9 µM; in assay [3], 17.6 µM; in assay [4] it was 20.5 µM.

One may read the EC50 as the concentration giving half of the maximal effect. Higher therefore signals weaker potency. `COC(=O)c1ccc2c(c1)nc(NC(=O)c1ccccc1)n2CCCc1ccccc1` had a concentration giving a half-maximal response (EC50) in assay [5] of 5 µM.

`CCN1CCN(c2cc(Nc3ccccc3F)c3c4c(onc24)-c2ccccc2C3=O)CC1`: the IC50 in assay [2], in assay [3] and in assay [4] was greater than 200 µM in each case.

With `CCN1CCN(c2cc(Nc3ccc(OC)cc3)c3c4c(onc24)-c2ccccc2C3=O)CC1`, the half-maximal inhibitory concentration (IC50) in assay [2], in assay [3] and in assay [4] was greater than 200 µM each time.
